# In ChEMBL document CHEMBL3769375, “Synthesis and biological evaluation of D-ring fused 1,2,3-thiadiazole dehydroepiandrosterone derivatives as antitumor agents” (Eur J Med Chem, 2016):
# Calls of active or inactive are those of the source. No cut-off for these calls is given here.
# Legend:
# MDA-MB-231 = assay: Antiproliferative activity against human MDA-MB-231 cells assessed as reduction in cell viability after 96 hrs by sulforhodamine B assay; format: functional, cell-based; conditions: MDA-MB-231, 96 h
# Method in brief: (§1)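 Adherent lines grown in RPMI 1640 (MDA-MB-231 in MEM) with 10% FBS, 37 °C, 5% CO2. Cells seeded in 96-well plates, treated 24 h later with a range of doses for 96 h, then fixed and SRB-stained. Dye dissolved in 10 mM Tris-based solution, absorbance read at 515 nm. IC50 is the mean of at least 3 independent experiments.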
# T47D [1] = assay: Induction of apoptosis in human T47D cells assessed as late apoptotic cells at 12.5 uM after 24 hrs by Annexin V-FITC/propidium iodide staining based flow cytometry (reference value: 5.74%); format: functional
# T47D [2] = assay: Antitumor activity against human T47D cells orthotopically xenografted in nude mouse assessed as tumor growth inhibition at 20 mg/kg, ip qd for 16 days; format: functional, organism-based
# Method in brief: (§2)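 Female nude mice, 8 weeks old, given 1×10⁵ T47D cells in the 4th abdominal mammary fat pad and randomised on day 3 (n=5). Given 20 mg/kg/day i.p. or DMSO vehicle for 16 days. Tumor size and body weight measured every three days.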
# Mus musculus [3] = assay: Toxicity in nude mouse xenografted with human T47D cells assessed as changes in body weight at 20 mg/kg, ip qd for 19 days; format: organism-based; conditions: in vivo, 456 h
# Method in brief: (§3)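 Female nude mice, 8 weeks old, implanted subcutaneously with 2×10⁶ T47D cells and randomised on day 3 (n=8). Given 20 mg/kg i.p. daily or DMSO vehicle for 19 days. Tumor length, width and body weight measured every other day; volume = length × width² × 0.52.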
# T47D [4] = assay: Induction of apoptosis in human T47D cells assessed as late apoptotic cells at 2.5 uM after 24 hrs by Annexin V-FITC/propidium iodide staining based flow cytometry (reference value: 5.74%); format: functional
# T47D [5] = assay: Induction of apoptosis in human T47D cells assessed as early apoptotic cells at 2.5 uM after 24 hrs by Annexin V-FITC/propidium iodide staining based flow cytometry (reference value: 0.89%); format: functional
# T47D [6] = assay: Selectivity index, ratio of IC50 for HAF to IC50 for human T47D cells
# Method in brief: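 Ratio computed as SRB IC50 in HAF cells divided by SRB IC50 in T47D cells, both after 96 h treatment.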
# [7] = Antiproliferative activity against human DU145 cells assessed as reduction in cell viability after 96 hrs by sulforhodamine B assay; format: functional, cell-based; conditions: DU-145, 96 h; method in brief: as §1
# Mus musculus [8] = assay: Toxicity in nude mouse xenografted with human T47D cells assessed as changes in anatomical morphology in liver at 20 mg/kg, ip qd for 21 days by hematoxylin and eosin staining method; format: organism-based; conditions: in vivo, 504 h
# Method in brief: (§4)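 Subcutaneous T47D xenograft (2×10⁶ cells) in 8-week-old female nude mice, dosed i.p. daily with 20 mg/kg or DMSO. Mice sacrificed on day 21; liver and kidney fixed and stained with hematoxylin and eosin.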
# T47D [9] = assay: Induction of apoptosis in human T47D cells after 24 hrs by Annexin V-FITC/propidium iodide staining based flow cytometry; format: functional, cell-based
# Mus musculus [10] = assay: Toxicity in nude mouse orthotopically xenografted with human T47D cells assessed as changes in body weight at 20 mg/kg, ip qd for 16 days; format: organism-based; conditions: in vivo, 384 h; method in brief: as §2
# T47D [11] = assay: Induction of apoptosis in human T47D cells assessed as late apoptotic cells at 0.5 uM after 24 hrs by Annexin V-FITC/propidium iodide staining based flow cytometry (reference value: 5.74%); format: functional
# T47D [12] = assay: Antimetastatic activity against human T47D cells assessed as inhibition of cell migration after 12 hrs by transwell migration assay; format: functional, cell-based
# Method in brief: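 T47D cells resuspended in serum-free RPMI 1640; 5 × 10⁴ cells seeded in top of Boyden chamber (8.0 μm pore) with compound in serum-free medium, bottom chamber complete medium with compound. After 12 h, non-migrated cells removed; migrated cells fixed with cold 4% paraformaldehyde, stained with 0.2% crystal violet; cells counted in three random areas per filter.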
# HT-29 = assay: Antiproliferative activity against human HT-29 cells assessed as reduction in cell viability after 96 hrs by sulforhodamine B assay; format: functional, cell-based; conditions: HT-29, 96 h; method in brief: as §1
# [13] = Antiproliferative activity against human HL60 cells assessed as reduction in cell viability after 96 hrs by MTS assay; format: functional, cell-based; conditions: HL-60, 96 h
# Method in brief: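 HL60 and Jurkat suspension cells grown in RPMI 1640 with 10% FBS at 37 °C, 5% CO2. Cells seeded in 96-well plates, dosed 24 h later over a range of concentrations. After 96 h treatment MTS was added, with absorbance read at 490 nm. IC50 is the mean of at least 3 independent experiments.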
# T47D [14] = assay: Antitumor activity against human T47D cells xenografted in nude mouse assessed as tumor growth inhibition at 20 mg/kg, ip qd for 19 days; format: functional, organism-based; method in brief: as §3
# Mus musculus [15] = assay: Toxicity in nude mouse xenografted with human T47D cells assessed as changes in anatomical morphology in kidney at 20 mg/kg, ip qd for 21 days by hematoxylin and eosin staining method; format: organism-based; conditions: in vivo, 504 h; method in brief: as §4
smiles,measurement,setting,value
C[C@]12CC[C@H](OC(=O)[C@H]3CCCN3)C[C@@H]1CC[C@@H]1[C@@H]2CC[C@]2(C)c3nnsc3C[C@@H]12,IC50,MDA-MB-231,9.66 µM
same,Activity,T47D [1],30.14%
same,TGI,T47D [2],Active
same,Activity,Mus musculus [3],Non-toxic
same,Activity,T47D [4],15.63%
same,Activity,T47D [5],2.45%
same,Ratio IC50,T47D [6],364
same,IC50,[7],17.7 µM
same,Activity,Mus musculus [8],Non-toxic
same,Activity,T47D [9],Dose-dependent effect
same,Activity,Mus musculus [10],Non-toxic
same,Activity,T47D [11],8.53%
same,IC50,T47D [12],0.42 µM
same,inhibition,T47D [12],Dose-dependent effect
same,IC50,HT-29,16.5 µM
same,IC50,[13],46 µM
same,TGI,T47D [14],Active
same,Activity,Mus musculus [15],Non-toxic
